Values belong to the molecule of their own block, whether it stands above or below them.
Experiments:
Type in all cases: cell-based
Cannabinoid receptor 2 [1] = biological target: T1, Cannabinoid receptor 2 (Homo sapiens, UniProt P34972); assay: Displacement of [3H]-WIN 55,212-2 from human CB2 receptor expressed in human HEK293 cells after 90 mins by radioligand assay
Cannabinoid receptor 1 [2] = biological target: T2, Cannabinoid receptor 1 (Homo sapiens, UniProt P21554); assay: Displacement of [3H]-CP-55,940 from human CB1 receptor expressed in human HEK293 cells at 10 uM after 90 mins by radioligand assay
In short: (§1)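 Percent displacement of [3H]-CP 55,940 (0.5 nM) from human recombinant CB1 in HEK-293 cell membranes (Bmax 2.5 pmol/mg protein), with a single inhibitor concentration of 1 or 10 µM. Incubation was 90 min at 30 °C, and nonspecific binding was defined with 10 uM WIN 55212-2.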

Cannabinoid receptor 1 [3] = biological target: T2, Cannabinoid receptor 1; assay: Displacement of [3H]-CP-55,940 from human CB1 receptor expressed in human HEK293 cells after 90 mins by radioligand assay
In short: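 Membranes from HEK-293 cells transfected with human recombinant CB1 (Bmax 2.5 pmol/mg protein) were incubated with 0.14 nM [3H]-CP-55,940 (Kd 0.18 nM) and increasing compound concentrations for 90 min at 30 °C. Nonspecific binding was defined with 10 uM WIN 55212-2. Ki was calculated from IC50 by Cheng–Prusoff.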

Cannabinoid receptor 2 [4] = biological target: T1, Cannabinoid receptor 2; assay: Displacement of [3H]-WIN 55,212-2 from human CB2 receptor expressed in human HEK293 cells at 10 uM after 90 mins by radioligand assay
Cannabinoid receptor 2 [5] = biological target: T1, Cannabinoid receptor 2; assay: Displacement of [3H]-WIN 55,212-2 from human CB2 receptor expressed in human HEK293 cells at 1 uM after 90 mins by radioligand assay
Cannabinoid receptor 1 [6] = biological target: T2, Cannabinoid receptor 1; assay: Displacement of [3H]-CP-55,940 from human CB1 receptor expressed in human HEK293 cells at 1 uM after 90 mins by radioligand assay; in short: as §1

T1 sequence (P34972 whole entry): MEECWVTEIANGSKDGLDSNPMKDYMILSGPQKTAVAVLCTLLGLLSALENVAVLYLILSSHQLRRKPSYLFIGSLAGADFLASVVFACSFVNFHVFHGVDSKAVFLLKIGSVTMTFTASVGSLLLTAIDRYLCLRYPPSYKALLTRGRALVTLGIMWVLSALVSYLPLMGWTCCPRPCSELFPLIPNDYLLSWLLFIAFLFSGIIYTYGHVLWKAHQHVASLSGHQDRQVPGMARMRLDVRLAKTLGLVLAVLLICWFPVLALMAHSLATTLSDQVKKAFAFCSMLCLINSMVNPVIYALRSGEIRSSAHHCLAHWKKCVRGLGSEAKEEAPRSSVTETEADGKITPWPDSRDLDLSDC
T2 sequence (P21554 whole entry): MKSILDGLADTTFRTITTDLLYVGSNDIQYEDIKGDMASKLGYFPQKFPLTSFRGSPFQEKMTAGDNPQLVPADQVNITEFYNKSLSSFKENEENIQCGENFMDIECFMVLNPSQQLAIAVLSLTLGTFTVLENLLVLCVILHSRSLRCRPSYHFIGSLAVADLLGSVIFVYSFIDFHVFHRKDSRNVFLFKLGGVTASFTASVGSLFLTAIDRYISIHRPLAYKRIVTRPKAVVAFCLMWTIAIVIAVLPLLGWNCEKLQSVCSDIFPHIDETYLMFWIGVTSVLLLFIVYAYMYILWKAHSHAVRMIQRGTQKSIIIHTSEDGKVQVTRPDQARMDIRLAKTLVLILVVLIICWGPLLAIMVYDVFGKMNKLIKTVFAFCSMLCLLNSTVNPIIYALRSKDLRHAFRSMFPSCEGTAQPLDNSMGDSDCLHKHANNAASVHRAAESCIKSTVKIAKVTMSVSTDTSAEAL

SMILES: CCOC(=O)/C(=C/c1cn(CCN2CCCCC2)c2ccccc12)C(=O)c1ccccc1
IC50 (Cannabinoid receptor 2 [1]): 5480 nM | Ki (Cannabinoid receptor 2 [1]; read-out: Ki): 1390 nM | Activity (Cannabinoid receptor 1 [2]): 25.1% | IC50 (Cannabinoid receptor 1 [3]): > 10000 nM | Ki (Cannabinoid receptor 1 [3]): > 10000 nM | Activity (Cannabinoid receptor 2 [4]): 70.8%

Ki (Cannabinoid receptor 2 [1]; read-out: Ki): 7.5 nM | Activity (Cannabinoid receptor 1 [2]): 83% | Activity (Cannabinoid receptor 2 [4]): 101%
SMILES: N#C/C(=C\c1cn(CCN2CCCCC2)c2ccccc12)S(=O)(=O)c1ccccc1

SMILES: CCOC(=O)/C(=C/c1cn(CCN2CCOCC2)c2ccccc12)C(=O)c1ccccc1
IC50 (Cannabinoid receptor 2 [1]): 6220 nM | Ki (Cannabinoid receptor 2 [1]; read-out: Ki): 1580 nM | Activity (Cannabinoid receptor 1 [2]): 43.2% | IC50 (Cannabinoid receptor 1 [3]): > 10000 nM | Ki (Cannabinoid receptor 1 [3]): > 10000 nM | Activity (Cannabinoid receptor 2 [4]): 66%

SMILES: CC1(C)C(C(=O)c2cn(CC3CCOCC3)c3c(CC4CCOCC4)c4c(cc23)OCO4)C1(C)C
Ki (Cannabinoid receptor 2 [1]; read-out: pKi (converted)): 1.02 nM

SMILES: N#C/C(=C\c1cn(CCN2CCOCC2)c2ccccc12)S(=O)(=O)c1ccccc1
IC50 (Cannabinoid receptor 2 [1]): 40.1 nM | Ki (Cannabinoid receptor 2 [1]; read-out: Ki): 10.2 nM | IC50 (Cannabinoid receptor 1 [3]): 155 nM | Ki (Cannabinoid receptor 1 [3]): 62 nM | Activity (Cannabinoid receptor 2 [5]): 95.9% | Activity (Cannabinoid receptor 1 [6]): 85%
